Results as given in PubChem BioAssay.
Values without a mark were called inactive. Results filed as inconclusive are left out. The source made the active and inactive calls.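 Rule for the calls, unless noted: active = viability increase at or above a cutoff of the median across tested compounds plus 3 SD (cut at about 8.5% in these data, passing the limit was not always enough); inconclusive = some gains above the cutoff, reason not given; inactive = the rest.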

What was measured:
[1] = OD615 S. cerevisiae growth inhibition, permissive medium, pilot counter-assay, permissive growth control for S. cerevisiae lifespan shortening project (AID 705;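 active = growth inhibition above 25% in both replicates, a cutoff set 3 SD above the mean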); conditions: OD615, 24 h, at 10 µM, active compounds read high
In short: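 System: Engineered DeaD yeast | Buffer or medium: SC raffinose/galactose permissive medium | Incubation: Cells pre-grown 4 h, then 24 h compound exposure, 30 °C humidified | Measured by: Absorbance (optical density) at 615 nm | Read-out: Reduction in yeast growth (OD615)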

[2] = Restrictive medium S. cerevisiae growth inhibition, OD615, pilot screen of yeast lifespan reduction project, restrictive growth control (AID 706;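 active = growth inhibition above a set limit, 3 SD over mean compound inhibition, in both replicates, cut at about 43% in these data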;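 note: modified DeaD lifespan yeast strain shifted to restrictive glucose medium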); conditions: OD615, 48 h, at 10 µM, active compounds read high
In short: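 Material: modified S. cerevisiae; Medium: glucose-based CSMM-D restrictive medium; Compound dosing: one concentration, 10 µM final, 0.25% DMSO; Incubation: 48 h compound exposure at 30 °C; Measured by: OD615.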

[3] = viability gain of MRP-1-high H69AR cells under doxorubicin, pilot screen, MRP-1 activator project, CellTiter-Glo, duplicate (AID 807); conditions: H69AR viability with doxorubicin, CellTiter-Glo luminescence; at 10 µM; active compounds read high;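 note: compound pretreatment 18-22 h then 72 h combined with doxorubicin; 0% = doxorubicin alone and 100% = vehicle without doxorubicin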
[4] = growth suppression of beta-catenin knockout HCT116, pilot screen, human colon tumor cells (AID 823;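 active = cell viability at or below a set limit in both duplicate runs, the limit being the all-compound median minus 4 SD, cut at about 23% in these data, passing the limit was not always enough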;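 note: 0% = wells killed by 20 µM Hyamine and 100% = untreated DMSO cell wells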); conditions: CellTiter-Glo, 60 h, at 10 µM, active compounds read low
[5] = growth suppression of PTEN-deleted HCT116, pilot screen, cell-based, HCT116 clonal line, CellTiter-Glo (AID 824;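 active = viability at or below 27.92% in each of two runs, the all-compound median minus 4 SD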;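 note: 0% = 20 µM Hyamine control and 100% = vehicle cell control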); conditions: 60 h, at 10 µM, active compounds read low
[6] = inhibitors of the yeast RAM network, pilot screen, dse1pr::URA3 reporter, 5-FOA selection (AID 869;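 active = inhibition over a set limit, the all-compound mean plus 3 SD, in both replicate runs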;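 note: 0% = DMSO wells with no growth and 100% = 10 µM 1-NA-PP1 with full growth; RAM network block rescues cells from 5-FOA so hits raise OD615 growth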); conditions: S. cerevisiae dse1pr::URA3 5-FOA growth, OD615, 2 d; at 10 µM; active compounds read high; strain carries analog-sensitive mutant Cbk1 kinase
[7] = RAM signaling pathway blockade in yeast – S. cerevisiae, Pdr1DBD-CYC8 efflux-inhibited sensitized strain, primary screen (AID 1298;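 active = RAM network inhibition above 8.4% in each of two replicates, 3 SD over the compound average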;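 note: 0% = DMSO untreated cells without growth and 100% = 10 µM 1-NA-PP1 full growth; higher means more yeast growth rescued from 5-FOA killing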); conditions: S. cerevisiae cbk1-as DSE1-URA3 strain, 5-FOA growth OD615, 2 d; at 50 µM; active compounds read high

SMILES	growth inhibition [1]	growth inhibition [2]	viability increase [3] [%]	viability [4] [%]	viability [5] [%]	inhibition [6] [%]	RAM network inhibition [7] [%]
CCN(CC)c1cc(C)c2cc(NC(=O)CNC(C)=O)ccc2n1	-10.4%	-8.29%	-2.37	90	91.1	1.11	2.59
CC(C)c1nc(SCC(=O)N2CCOCC2)c2c(=O)n(C)c(=O)n(C)c2n1	2.91%	-8.92%	-1.75	102	95.6	2.57	-2.21
CCOC(=O)c1[nH]c2ccccc2c1NC(=O)c1ccc2c(c1)OCO2	-2.92%	-6.88%	-4.72	85.6	85.6	1.8	2.88
O=C(NCCCn1ccnc1)c1cccc(S(=O)(=O)Nc2ccccc2F)c1	-13.9%	-26.1%	-0.61	92.3	92.8	2.51	5.99
Clc1ccc(-n2ncc3c(N4CCCCCC4)ncnc32)cc1	1.26%	-16.7%	-0.56	83.5	78.5	-0.14	8.42
CC(=O)Oc1ccc(N2C(=O)C3C(C2=O)C2(C)C=CC3(C)O2)cc1 (configuration not stated)	95.1% (active)	100% (active)	-1.26	99	98.4	2.16	0.09
Cc1c(C(=O)NCc2ccc3c(c2)OCO3)sc2nc(-c3ccc(F)cc3)cn12	-13.8%	-14.9%	0.84	108	105	2.14	6.3
COc1ccc(-c2nn(CC(=O)N(C)C)c(=O)c3ccccc23)cc1	-7.62%	-6.71%	-1.08	99.8	86.4	1.01	0.6
CC(=O)Nc1ccc(S(=O)(=O)N2CCN(c3cccc(C)c3C)CC2)cc1	-2.38%	-3.89%	-6.76	35.8	34.5	0.185	0.9
Cn1c(=O)oc2cc(S(=O)(=O)N3CCC(C(=O)N4CC=C(c5ccccc5)CC4)CC3)ccc21	-0.22%	4.63%	0.15	98.9	94.8	0.01	6.76
CS(=O)(=O)N1Cc2ccccc2CC1C(=O)Nc1ccccc1C(N)=O (configuration not stated)	-2.29%	-1.52%	-1.04	108	97	3.26	7.36
O=C(NCCO)c1ccc2[nH]c3c(c2c1)CCCC3	-12.1%	-18.9%	-0.28	98.9	96.1	1.46	4.19
Cc1cc2ncn(CC(O)COC3CCCCC3)c2cc1C (configuration not stated)	-8.15%	-2.2%	-2.98	89.9	90.3	1.75	4.21
CSC1=NCCN1C(=O)c1ccc(S(=O)(=O)N2CCOCC2)cc1	3.77%	10.2%	-1.31	102	94.1	0.62	3.04
Cc1cc(-c2ccco2)n(CC(=O)NCCCc2ccccc2)n1	-13.3%	-2.17%	-1.48	100	97	0.905	-0.37
CC(C)(C)SCCNS(=O)(=O)c1ccccc1	-8.9%	6.57%	-0.28	99.8	93.4	2.52	3.01
Cc1cccn2cc(CCNC(=O)c3ccc(Br)o3)nc12	-8.18%	-5.67%	-1.61	99	94.3	1.12	1.91
COC(=O)c1ccc2c(c1)N(C)CCS2	-7.72%	-2.27%	-0.04	101	93.9	0.22	-0.26

SMILES	growth inhibition [1]	growth inhibition [2]	viability increase [3] [%]	viability [4] [%]	viability [5] [%]	inhibition [6] [%]	RAM network inhibition [7] [%]
O=C1NCCCC1C(=O)N1CCN(C(=O)c2ccco2)CC1 (configuration not stated)	-3.22%	-1.05%	-0.63	106	98.6	-0.03	0.31
Clc1ccc(CSc2nnc(-c3cccnc3)n2Cc2ccco2)c(Cl)c1	1.24%	34.1%	-3.29	87.3	88.2	2.67	11.6
Cc1cc2cc(CNC(=O)c3ccc(Br)o3)ccc2n1C	-9.25%	-10.3%	-2.79	94.2	92.1	1.93	9.25
CCOC(=O)CN1CC23C=CC(O2)C(C(=O)O)C3C1=O (configuration not stated)	2.83%	-3.85%	0.14	103	107	0.73	4
COC(=O)c1ccsc1NC(=O)C1COc2ccccc2O1 (configuration not stated)	6.25%	8.76%	-1.07	92.4	85.5	0.425	8.05
Cc1ccc2oc3c(c(=O)c2c1)C(c1cccs1)N(CCCN(C)C)C3=O (configuration not stated)	2.01%	4.98%	-2.74	97.2	97.8	1.28	-1.13
CC1CCCN(c2nc3c(c(=O)[nH]c(=O)n3C)n2Cc2ccccc2Cl)C1 (configuration not stated)	-15.4%	-35.9%	-5.4	84.9	81	0.485	9.1
CCN(CC)CCNC(=O)Cn1cnc2sc(C)c(S(=O)(=O)N3CCOCC3)c2c1=O	6.37%	4.68%	-1.11	99	99.3	0.39	6.22
O=C(NC1CCCCC1)C(c1ccccc1)N1CCC2(CC1)OCCO2 (configuration not stated)	0.86%	6.33%	-4.79	97.6	95.5	1.5	1.43
CCc1ccc(Nc2cc(C)nc3nc(C)nn23)cc1	-16.8%	-7.12%	-4.04	96.8	96	1.99	4.01
Cc1cc(NC(=O)CSc2nnc(C)c(=O)[nH]2)no1	-0.975%	1.15%	0.9	112	101	2.48	1.75
CCN1C(=O)CSc2ccc(C(=O)OC)cc21	-6.5%	-12.7%	-1.33	95.6	90.3	1.39	-0.69
O=C(NCc1cccs1)C1CCCN(S(=O)(=O)c2cccc3cccnc23)C1 (configuration not stated)	8.41%	2.37%	-1.59	94.8	90.4	1.41	2.64
CCOC(=O)c1c(CC(C)C)csc1NC=O	-4.46%	-33.1%	-1.84	81.8	80.1	1.18	0.88
COc1ccc(NC(=O)c2nc3nc(C)cc(C(F)F)n3n2)cc1OC	-10.9%	-6.71%	2.09	108	102	0.885	1.05
Cc1ccc2ccc(S(=O)(=O)n3nc(C)cc3C)cc2c1	-6.58%	2.99%	-1.12	84.9	81.2	2.06	5.5
COc1cccc(-c2nnc(NC(=O)C3CCCCC3)o2)c1	-14%	-2.06%	-3.8	83.5	85.7	1.85	1.88
Cc1nc2ccccc2c2oc(C(=O)NCCCN3CCC(C)CC3)cc12	2.51%	17.8%	-5.7	63.6	64.7	1.96	6.26
